Key:
Coagulation factor X = Coagulation factor X (Homo sapiens, UniProt P00742); assay: Inhibitory activity against coagulation factor X.
In short: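 Human Factor Xa (0.3 nM) with chromogenic substrate S-2765 (0.15 mM) in 50 mM Tris-HCl pH 8.0, 100 mM NaCl, 0.1% BSA. A405 background read taken at once, then 60 min at room temperature, then p-nitroaniline release rate at 405 nm. Duplicates at seven concentrations; % inhibition versus control; IC50 from four-parameter logistic fit, averaged over the duplicates.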

Coagulation factor VII = target: T1, Coagulation factor VII (Homo sapiens, UniProt P08709); assay: Inhibitory activity against tissue coagulation factor VII.
T1 sequence (P08709 whole entry): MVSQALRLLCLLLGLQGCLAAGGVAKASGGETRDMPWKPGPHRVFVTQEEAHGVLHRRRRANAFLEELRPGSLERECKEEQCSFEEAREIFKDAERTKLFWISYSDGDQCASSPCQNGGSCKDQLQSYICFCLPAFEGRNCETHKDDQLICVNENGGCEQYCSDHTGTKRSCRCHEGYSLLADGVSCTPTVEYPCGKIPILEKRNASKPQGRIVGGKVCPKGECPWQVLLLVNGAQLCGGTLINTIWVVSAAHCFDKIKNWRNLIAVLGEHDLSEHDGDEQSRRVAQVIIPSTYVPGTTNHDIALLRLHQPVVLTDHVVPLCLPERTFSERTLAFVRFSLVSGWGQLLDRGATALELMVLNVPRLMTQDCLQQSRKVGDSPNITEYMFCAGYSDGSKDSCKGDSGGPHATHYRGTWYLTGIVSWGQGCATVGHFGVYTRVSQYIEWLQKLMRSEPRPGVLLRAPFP
In short: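 Complex of recombinant soluble tissue factor (100 nM) and recombinant human Factor VIIa (2 nM). Substrate N-methylsulfonyl-D-Phe-Gly-Arg-p-nitroaniline at 0.4 mM in 5 mM CaCl2, 50 mM Tris-HCl pH 8.0, 100 mM NaCl, 0.1% BSA. Background A405 read first; after 60 min at room temperature, hydrolysis rate read at 405 nm. Duplicates at seven concentrations; IC50 is the duplicate average.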

[1] = target: Thrombin and coagulation factor VII (Homo sapiens) (UniProt P00734+P08709); assay: Selectivity for coagulation factor VIIa over thrombin IIa.; assay type: protein assay
Prothrombin = Prothrombin (Homo sapiens, UniProt P00734); assay: Inhibitory activity against thrombin (IIa).
In short: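 Human thrombin (0.28 nM) with H-D-Phe-Pip-Arg-p-nitroaniline (0.06 mM) in 50 mM Tris-HCl pH 8.0, 100 mM NaCl, 0.1% BSA. Immediate background read at 405 nm, then 60 min at room temperature before measuring p-nitroaniline release rate at 405 nm. Seven concentrations in duplicate; % inhibition versus control; IC50 by four-parameter logistic regression.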

Sequence of Coagulation factor X (P00742 41-179 limits assumed): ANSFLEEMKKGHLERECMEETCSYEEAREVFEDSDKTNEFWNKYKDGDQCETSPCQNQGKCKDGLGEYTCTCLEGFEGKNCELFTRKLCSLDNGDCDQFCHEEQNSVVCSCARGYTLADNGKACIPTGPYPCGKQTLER
Sequence of Coagulation factor X (P00742 235-488 limits assumed): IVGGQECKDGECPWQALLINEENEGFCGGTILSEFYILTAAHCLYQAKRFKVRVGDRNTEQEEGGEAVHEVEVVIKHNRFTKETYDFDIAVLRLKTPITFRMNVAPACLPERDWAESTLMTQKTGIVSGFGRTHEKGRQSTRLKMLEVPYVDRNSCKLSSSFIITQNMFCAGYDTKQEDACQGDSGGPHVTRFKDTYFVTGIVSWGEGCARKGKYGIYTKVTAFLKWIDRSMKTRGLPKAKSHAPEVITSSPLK

| Compound | IC50 (Coagulation factor X) [nM] | IC50 (Coagulation factor VII) [nM] | Selectivity [1] | IC50 (Prothrombin) [µM] |
| --- | --- | --- | --- | --- |
| Cc1cccc(C)c1C[C@H](NC(=O)[C@@H](Cc1ccccc1)NS(=O)(=O)Cc1ccccc1)C(=O)N[C@@H](CCCN=C(N)N)C(=O)c1nccs1 | 2770 | 700 | 40 | 28.1 |
| N=C(N)NCCC[C@H](NC(=O)[C@H](COCc1ccccc1)NC(=O)[C@@H](Cc1ccccc1)NS(=O)(=O)Cc1ccccc1)C(=O)c1nccs1 | 310 | 1530 | 6 | 9.89 |
| N=C(N)NCCC[C@H](NC(=O)[C@H](CC(=O)OC1CCCCC1)NC(=O)[C@@H](Cc1ccccc1)NS(=O)(=O)Cc1ccccc1)C(=O)c1nccs1 | 1250 | 3180 | 2 | 4.99 |
| NC(N)=NCCC[C@H](NC(=O)[C@H](Cc1ccc([N+](=O)[O-])cc1)NC(=O)[C@@H](Cc1ccccc1)NS(=O)(=O)Cc1ccccc1)C(=O)c1nccs1 | 2180 | 5880 |  | > 30 |
| N=C(N)NCCC[C@H](NC(=O)[C@H](Cc1ccc(Cl)cc1)NC(=O)[C@@H](Cc1ccccc1)NS(=O)(=O)Cc1ccccc1)C(=O)c1nccs1 | 610 | 680 | 5 | 3.42 |
| N=C(N)NCCC[C@H](NC(=O)[C@H](CCc1ccccc1)NC(=O)[C@@H](Cc1ccccc1)NS(=O)(=O)Cc1ccccc1)C(=O)c1nccs1 | 540 | 900 | 12 | 10.4 |
| Cc1ccc(C[C@H](NC(=O)[C@@H](Cc2ccccc2)NS(=O)(=O)Cc2ccccc2)C(=O)N[C@@H](CCCN=C(N)N)C(=O)c2nccs2)cc1 | 570 | 1290 | 6 | 7.48 |
| N=C(N)NCCC[C@H](NC(=O)[C@H](CC1CCCCC1)NC(=O)[C@@H](Cc1ccccc1)NS(=O)(=O)Cc1ccccc1)C(=O)c1nccs1 | 2700 | 3300 | 7 | 24.2 |
| N=C(N)NCCC[C@H](NC(=O)[C@H](Cc1ccc(F)cc1)NC(=O)[C@@H](Cc1ccccc1)NS(=O)(=O)Cc1ccccc1)C(=O)c1nccs1 | 185 | 170 | 19 | 3.15 |
| N=C(N)NCCC[C@H](NC(=O)[C@H](CO)NC(=O)[C@@H](Cc1ccccc1)NS(=O)(=O)Cc1ccccc1)C(=O)c1nccs1 | 240 | 110 | 0.4 | 0.04 |
| N=C(N)NCCC[C@H](NC(=O)[C@H](Cc1cc(F)c(F)c(F)c1)NC(=O)[C@@H](Cc1ccccc1)NS(=O)(=O)Cc1ccccc1)C(=O)c1nccs1 | 250 | 200 |  |  |
| N=C(N)NCCC[C@H](NC(=O)[C@H](Cc1ccc(Br)cc1)NC(=O)[C@@H](Cc1ccccc1)NS(=O)(=O)Cc1ccccc1)C(=O)c1nccs1 | 380 | 760 | 4 | 3.19 |
| N=C(N)NCCC[C@H](NC(=O)[C@H](CC1CC1)NC(=O)[C@@H](Cc1ccccc1)NS(=O)(=O)Cc1ccccc1)C(=O)c1nccs1 | 2120 | 820 | 11 | 9.2 |
| N=C(N)NCCC[C@H](NC(=O)[C@H](Cc1cccc(-c2ccccc2)c1)NC(=O)[C@@H](Cc1ccccc1)NS(=O)(=O)Cc1ccccc1)C(=O)c1nccs1 | 1070 | 1830 | 1 | 1.68 |
| CN(C)CCCC[C@H](NC(=O)[C@@H](Cc1ccccc1)NS(=O)(=O)Cc1ccccc1)C(=O)N[C@@H](CCCNC(=N)N)C(=O)c1nccs1 | 1700 | 2820 |  | 15.4 |
| CC(C)(C)C[C@H](NC(=O)[C@@H](Cc1ccccc1)NS(=O)(=O)Cc1ccccc1)C(=O)N[C@@H](CCCNC(=N)N)C(=O)c1nccs1 | 1030 | 700 |  | 0.44 |
| CC(=O)Nc1ccc(C[C@H](NC(=O)[C@@H](Cc2ccccc2)NS(=O)(=O)Cc2ccccc2)C(=O)N[C@@H](CCCNC(=N)N)C(=O)c2nccs2)cc1 | 300 | 570 |  | 4.59 |

— ChEMBL document CHEMBL1145084, “Polymer-assisted solution-phase library synthesis and crystal structure of alpha-ketothiazoles as tissue factor VIIa inhibitors” (J Med Chem, 2003)
